# Rows were chosen to be rich in hits. Some 2.5% of all compounds tested hit in one or more screens of this group.
# S100A4 MyoIIA: inhibitors of S100A4-myosin IIA peptide binding, primary screen, biochemical, fluorescence polarization, TAMRA-MyoIIA peptide. Protein S100-A4 (Homo sapiens), P26447. inhibition, % at 10.7 µM. hit rate 0.14% among 360,000;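 active = mean inhibition of at least 70% across replicates, with every replicate also reaching that level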
# Target sequence (P26447 whole entry, looked up): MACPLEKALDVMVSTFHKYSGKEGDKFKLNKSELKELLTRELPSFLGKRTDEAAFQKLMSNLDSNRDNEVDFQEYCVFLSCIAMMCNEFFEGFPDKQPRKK
#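 Material: S100A4 monomer (human). Medium: Calcium-containing HEPES buffer, pH 7.2. Probe or stimulus: labelled myosin peptide probe, 5 nM. Compound dosing: one concentration per compound. Timing: polarization read 5 min after assay mix addition, stable 5–60 min. Benchmarks: DMSO as neutral control, TFP as positive control.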
# SIRT5 block: SIRT5 desuccinylase inhibitors, primary screen, biochemical, fluorescence imaging, single point, set 5; hit rate 1.1% among 330,000; inhibition, % at 15 µM; Purified SirT5, succinyl-peptide AMC, trypsin-coupled fluorescence; in the data active = inhibition above about 15%
# Target sequence (Q9NXA8 whole entry, looked up): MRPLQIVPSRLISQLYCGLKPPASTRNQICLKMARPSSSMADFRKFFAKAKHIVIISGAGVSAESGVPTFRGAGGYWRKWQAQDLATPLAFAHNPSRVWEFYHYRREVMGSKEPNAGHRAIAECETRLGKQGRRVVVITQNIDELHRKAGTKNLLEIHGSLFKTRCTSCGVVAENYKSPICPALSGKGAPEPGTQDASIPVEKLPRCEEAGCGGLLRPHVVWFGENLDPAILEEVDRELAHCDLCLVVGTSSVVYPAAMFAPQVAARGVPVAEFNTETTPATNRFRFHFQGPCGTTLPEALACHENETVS
# E-sel inducer: E-selectin induction in HUVECs, primary screen, imaging, HUVEC, immunofluorescence imaging, single point; hit rate 0.37% among 260,000; activation, % at 7.58 µM; normalized: neutral wells 0, TNF-alpha wells 100; AID 686992, 2013;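 active = mean E-selectin-positive cell signal at least 10% of the positive control, reached in at least 60% of replicates, without over 20% cell loss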
#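 Read-out: % PE-positive cells | Test system: HUVEC | Doses: One compound dose added by pin transfer | Buffer or medium: EGM-2 over gelatin coat | Signal: Immunofluorescence imaging | Benchmarks: TNF-alpha, DMSO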
# FGF22 binding: binders of human FGF22 protein, primary screen, FGF22 synaptogenesis inhibitor project, biophysical, thermal shift, single point; Fibroblast growth factor 22 (Homo sapiens), Q9HCT0; recombinant FGF22 thermal shift, SYPRO orange fluorescence; percent of sucrose octasulfate shift, DMSO zero; activity (Tm shift, normalised), % at 9.99 µM; hit rate 1.5% among 340,000;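 active = mean Tm shift, scaled 0 neutral to 100 positive control, at about 1.3% or above, every replicate too, limit read from the data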
# Target sequence (Q9HCT0 whole entry, looked up): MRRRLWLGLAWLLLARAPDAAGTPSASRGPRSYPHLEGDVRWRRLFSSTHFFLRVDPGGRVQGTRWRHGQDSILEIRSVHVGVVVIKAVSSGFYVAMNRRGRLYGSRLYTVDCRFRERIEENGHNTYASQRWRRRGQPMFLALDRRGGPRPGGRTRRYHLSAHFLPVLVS
# miR-122 sensor: miR-122 Renilla sensor signal increase in Huh7, primary screen, miR-122 inhibitor project, cell-based, single point, plate reader | hit rate 0.3% among 340,000 | activation (reporter increase), % at 12.5 µM | Huh7 miR-122 Renilla luciferase sensor, 48 h; neutral wells = 0, positive control = 100;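 active = mean replicate activation score at least 90 and every replicate individually at or above 90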;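 note: higher luciferase means less miR-122 activity so hits act as miR-122 inhibitors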
# * marks the source's active call; other numbers are inactive results; · = not tested or not shown; ! = a repeat was not active; [ ] = dose if it differs, or a comment.
SMILES,S100A4 MyoIIA,SIRT5 block,E-sel inducer,FGF22 binding,miR-122 sensor
COc1cccc(S(=O)(=O)Nc2ccc3c(c2)[C@H]2C[C@@H](CC(=O)N(C)C)O[C@@H](CO)[C@H]2O3)c1,10,-1,0,0,12[16.7 µM]
Cc1ccc(S(=O)(=O)N(C)C[C@@H]2Oc3c(NC(=O)CCCCCC(=O)Nc4ccccc4N)cccc3C(=O)N([C@H](C)CO)C[C@@H]2C)cc1,23,·,0,0,·
CS(=O)(=O)N1CC2(C1)[C@@H](c1ccccc1)[C@@H](CO)N2Cc1ccccn1,-1,-4,0,0,·
CN(C)C(=O)[C@@H]1[C@@H](CO)[C@@H]2Cn3c(ccc(-c4ccccc4)c3=O)[C@@H]2N1Cc1ccccc1,14,23*,-2,0,2[16.7 µM]
CC(=O)Nc1cn(-c2ccccc2)nc1-c1ccccc1,8,-3,1,0,-2
CC(=O)Nc1cccc(NC(=S)Nc2ccc(F)cc2F)c1,2,1,1,43*,1
CCN1[C@H](C(=O)NC2CCCC2)[C@@H](CO)[C@@H]2Cn3c(ccc(-c4ccccc4F)c3=O)[C@@H]21,1,1,-1,0,6[16.7 µM]
O=C(C[C@@H]1CC[C@H](NC(=O)Nc2ccccc2F)[C@H](CO)O1)NCc1ccc(F)cc1,0,3,1,·,·
Cc1ccccc1-c1ccc([C@@H]2[C@H](CO)N3C(=O)CN(C(=O)NC4CCCC4)C[C@@H]23)cc1,7,-3,0,0,·
CC(=O)Nc1ccc(NC(=O)C(C)OC(=O)CCCN=C2NS(=O)(=O)c3ccccc32)cc1 (stereo not given),136*,-12,·,0,-3
Cc1cccc(N2CCN(C(=O)c3ccccn3)CC2C)c1 (stereo not given),-2,-1,2,43*,·
CCN(C(=O)CSc1nnc(-c2c[nH]c3ccccc23)o1)C1CCS(=O)(=O)C1 (stereo not given),-1,2,·,43*,2
C[C@@H]1CN([C@@H](C)CO)C(=O)c2cccc(NC(=O)C3CC3)c2O[C@@H]1CN(C)CC1CC1,-18,-6,-3,0,0[16.7 µM]
CCOC(=O)C1=CCN(S(=O)(=O)c2ccccc2Cl)C1c1ccc(Cl)c(Cl)c1 (stereo not given),-2,-2,0,0,-4
O=C(OCC(=O)N1CCCC1)c1cc(Br)ccc1Cl,-2,18*,0,0,·
C[C@H](NC(=O)C[C@H]1C[C@@H]2c3cc(NC(=O)C4CCOCC4)ccc3O[C@@H]2[C@@H](CO)O1)c1ccccc1,11,-1,1,0,-1[16.7 µM]
OCCC1CN(Cc2cccc3nccnc23)CCN1Cc1ccc(F)c(F)c1 (stereo not given),-1,-1,·,44*,·
C[C@@H]1CN([C@H](C)CO)C(=O)c2cc(NC(=O)Cc3ccccc3)ccc2O[C@@H](C)CCCCO[C@H]1CN(C)C(=O)C1CCCCC1,-4,4,0,-2,-13[16.7 µM]
C[C@@H]1CN([C@H](C)CO)S(=O)(=O)c2ccc(C3=CCCCC3)cc2O[C@@H]1CN(C)C(=O)C1CCC1,-3,5,1,0,-4[16.7 µM]
CC/C=C\C/C=C\C/C=C\CCCCCCCC(=O)O,-8,17*,0,0,2
C[C@H]1CN([C@@H](C)CO)C(=O)Cc2cc(NS(=O)(=O)c3ccc(F)cc3)ccc2O[C@H]1CN(C)S(=O)(=O)c1ccc(Cl)cc1,·,·,198*,1,3[16.7 µM]
CC(C)c1ccc(CC(NC(=O)c2ccccc2)C(=O)NCC(=O)O)cc1 (stereo not given),2,3,0,43*,·
O=C(C[C@@H]1CC[C@@H]2[C@H](COC[C@H](O)CN2C(=O)c2ccccc2)O1)Nc1nccs1,6,3,0,0,0[16.7 µM]
CCCC(=O)Nc1ccc2c(c1)OC[C@H](C)N(CCC(F)(F)F)C[C@H](C)[C@@H](OC)CN(C)C2=O,131*,0,0,0,·
COCC(=O)N1[C@H](CO)[C@@H](c2ccccc2)C12CN(C(=O)Cc1ccccn1)C2,97*,0,0,0,·
SMILES,S100A4 MyoIIA,SIRT5 block,E-sel inducer,FGF22 binding,miR-122 sensor
COc1ccccc1[N+](=O)[O-],-15,·,·,0,-7
Cc1ccc(C)c(NS(=O)(=O)c2ccc(-c3cnc(C4CC4)o3)cc2)c1,2,-2,·,0,·
C/C(=N\NC(=O)CC#N)c1ccc(Oc2ccccc2)cc1,1,-4,·,44*,-1
O=C(CCCN1C(=O)/C(=C/c2ccco2)SC1=S)Nc1cccc(C(=O)O)c1,-21,42*,·,0,·
COCC(=O)N1[C@H](CO)[C@H](c2ccccc2)C12CN(C(=O)c1cccc(F)c1)C2,1,-2,0,0,·
N#CCC(=O)N/N=C/c1ccc(OCc2ccccc2)cc1,-1,0,·,43*,2
O=C(CSc1ccc(-c2ccccc2)nn1)c1cccs1,1,16*,1,0,·
COC(=O)C[C@@H]1CC[C@H]2[C@H](COc3ccc(NC(=O)C4CCOCC4)cc3C(=O)N2C)O1,·,0,0,0,50[16.7 µM]
CCOc1ccc(CCNC(=O)CCOc2cc(C)ccc2C)cc1OCC,-5,-5,0,1.9*,-2
CCc1cc(CN2CCOCC2)c(NC(=O)c2ccccc2)s1,-10,1,0,43*,11
FC(F)(F)c1ccc(Oc2ccc3ccccc3c2Br)nc1,2,24*,·,1,·
Cc1ccccc1S(=O)(=O)N1CCCCN2[C@H](CO)[C@@H](c3ccc(-c4ccccc4)cc3)[C@H]2C1,-2,19*,·,0,2[16.7 µM]
COc1ccc(-c2nn(-c3ccccc3)cc2C(=O)Nc2cccc(S(=O)(=O)NC3=NCCC3)c2)cc1,-2,-3,·,0,81
COC(=O)C1=CN(Cc2ccc(OC)c(OC)c2)C=C(C(=O)OC)C1c1ccc(F)cc1,-2,18*,·,0,-7
CO[C@@H]1CN(C)C(=O)c2ccc(NC(C)=O)cc2OC[C@H](C)N(C(=O)C2CCOCC2)C[C@@H]1C,-23,-1,0,0,-18[16.7 µM]
C/C(=N\NC(=O)c1cc(-c2ccc(C)s2)nc2ccccc12)c1cccnc1,-6,-10,·,0,3
CCc1ccc(C2C3=C(CCCC3=O)OC3=C2C(=O)CCC3)cc1,11,-4,·,43*,·
COc1ccc(C)cc1NC(=S)NNC(=O)c1ccccc1Cl,·,·,·,·,6
CCOC(=O)[C@]12CCC=C1N(Cc1ccco1)C(=O)[C@H](CC(=O)NCc1ccc(C)o1)C2,-2,·,0,43*,·

# Assay outcomes (PubChem BioAssay)
